ChEMBL document CHEMBL4049410, “Novel benzimidazolyl tetrahydroprotoberberines: Design, synthesis, antimicrobial evaluation and multi-targeting exploration” (2017)
In brackets after ≈: the same amount, converted by molar mass.

Legend:
Aspergillus flavus = assay: Antifungal activity against Aspergillus flavus after 24 hrs by two-fold serial dilution assay; type: functional
In short: (§1)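 Twofold serial broth dilution following NCCLS guidance, with Chloromycin, Norfloxacin and Fluconazole as positive controls. MIC in μM is the lowest concentration giving complete inhibition of visible bacterial or fungal growth.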

Pichia norvegensis = assay: Antifungal activity against Candida mycoderma after 24 hrs by two-fold serial dilution assay; type: functional; in short: as §1
Bacillus subtilis = assay: Antibacterial activity against Bacillus subtilis after 24 hrs by two-fold serial dilution assay; type: functional; in short: as §1
Escherichia coli [1] = assay: Antibacterial activity against Escherichia coli JM109 after 24 hrs by two-fold serial dilution assay; type: functional; in short: as §1
Shigella dysenteriae = assay: Antibacterial activity against Shigella dysenteriae after 24 hrs by two-fold serial dilution assay; type: functional
Proteus vulgaris = assay: Antibacterial activity against Bacillus proteus ATCC 13315 after 24 hrs by two-fold serial dilution assay; type: functional; in short: as §1
Micrococcus luteus = assay: Antibacterial activity against Micrococcus luteus ATCC 4698 after 24 hrs by two-fold serial dilution assay; type: functional, NCTC 2665; in short: as §1
Saccharomyces cerevisiae = assay: Antifungal activity against Saccharomyces cerevisiae after 24 hrs by two-fold serial dilution assay; type: functional; in short: as §1
Escherichia coli [2] = assay: Antibacterial activity against Escherichia coli DH52 after 24 hrs by two-fold serial dilution assay; type: functional; in short: as §1
Pseudomonas aeruginosa = assay: Antibacterial activity against Pseudomonas aeruginosa after 24 hrs by two-fold serial dilution assay; type: functional; in short: as §1
Staphylococcus aureus [3] = assay: Antibacterial activity against Staphylococcus aureus ATCC 25923 after 24 hrs by two-fold serial dilution assay; type: functional; in short: as §1
Cyberlindnera jadinii = assay: Antifungal activity against Candida utilis after 24 hrs by two-fold serial dilution assay; type: functional; in short: as §1
Candida albicans = assay: Antifungal activity against Candida albicans ATCC 76615 after 24 hrs by two-fold serial dilution assay; type: functional; in short: as §1
Salmonella typhi = assay: Antibacterial activity against Bacillus typhi after 24 hrs by two-fold serial dilution assay; type: functional, Salmonella enterica subsp. enterica serovar Typhi
Staphylococcus aureus [4] = assay: Antibacterial activity against methicillin-resistant Staphylococcus aureus N315 after 24 hrs by two-fold serial dilution assay; type: functional
[5] = Bacillus subtilis, 24 h, read-out: MIC
[6] = Escherichia coli, JM109, 24 h, read-out: MIC
[7] = Shigella dysenteriae, 24 h, read-out: MIC
[8] = Proteus vulgaris, ATCC 13315, 24 h, read-out: MIC
[9] = Micrococcus luteus, NCTC 2665, 24 h, read-out: MIC
[10] = Escherichia coli, DH52, 24 h, read-out: MIC
[11] = Salmonella enterica, 24 h, read-out: MIC
[12] = Pseudomonas aeruginosa, 24 h, read-out: MIC
[13] = Staphylococcus aureus, ATCC 25923, 24 h, read-out: MIC
[14] = Staphylococcus aureus, N315, 24 h, read-out: MIC
[15] = Pichia norvegensis, 24 h, read-out: MIC
[16] = Saccharomyces cerevisiae, 24 h, read-out: MIC
[17] = Candida albicans, ATCC 76615, 24 h, read-out: MIC
[18] = Williopsis jadinii, 24 h, read-out: MIC

SMILES	MIC (Aspergillus flavus) [µM]	MIC (Pichia norvegensis) [µM]	MIC (Bacillus subtilis) [µM]	MIC (Escherichia coli [1]) [µM]	MIC (Proteus vulgaris) [µM]	MIC (Micrococcus luteus) [µM]	MIC (Saccharomyces cerevisiae) [µM]	MIC (Escherichia coli [2]) [µM]	MIC (Pseudomonas aeruginosa) [µM]	MIC (Staphylococcus aureus [3]) [µM]	MIC (Cyberlindnera jadinii) [µM]	MIC (Candida albicans) [µM]	MIC (Bacillus subtilis; [5]) [µM]	MIC (Escherichia coli [1]; [6]) [µM]	MIC (Shigella dysenteriae; [7]) [µM]	MIC (Escherichia coli [2]; [10]) [µM]	MIC (Pseudomonas aeruginosa; [12]) [µM]	MIC (Staphylococcus aureus [3]; [13]) [µM]	MIC (Staphylococcus aureus [4]; [14]) [µM]	MIC (Saccharomyces cerevisiae; [16]) [µM]	other results
COc1cc(-c2nc3ccccc3n2Cc2ccc(F)cc2)c2c(c1O)CN1CCc3cc4c(cc3C1C2)OCO4.Cl (stereo not drawn)	182	218.4	182	182	182	182	36.4	182	182	109.2	182	182	–	–	–	–	–	–	–	–	MIC (Shigella dysenteriae): 145.6 µM
CCn1cc(C(=O)O)c(=O)c2cc(F)c(N3CCNCC3)cc21 [NORFLOXACIN]	–	–	–	–	–	–	–	–	–	–	–	–	3.1 (≈ 0.99 µg/mL)	50.1 (≈ 16 µg/mL)	5.3 (≈ 1.69 µg/mL)	50.1 (≈ 16 µg/mL)	41.8 (≈ 13.3 µg/mL)	1.1 (≈ 0.351 µg/mL)	25.1 (≈ 8.02 µg/mL)	–	MIC (Proteus vulgaris; [8]): 12.5 µM (≈ 3.99 µg/mL); MIC (Micrococcus luteus; [9]): 4.2 µM (≈ 1.34 µg/mL); MIC (Salmonella typhi; [11]): 10.4 µM (≈ 3.32 µg/mL)
COc1cc(-c2nc3ccccc3n2Cc2ccccc2F)c2c(c1O)CN1CCc3cc4c(cc3C1C2)OCO4.Cl (stereo not drawn)	803.8	10.5	33.5	20.9	20.9	20.9	83.8	20.9	67	–	12.6	20.9	–	–	–	–	–	–	–	–	MIC (Shigella dysenteriae): 50.2 µM; MIC (Salmonella typhi): 6.3 µM
O=C(N[C@H](CO)[C@H](O)c1ccc([N+](=O)[O-])cc1)C(Cl)Cl [CHLORAMPHENICOL]	–	–	–	–	–	–	–	–	–	–	–	–	82.5 (≈ 26.7 µg/mL)	82.5 (≈ 26.7 µg/mL)	99 (≈ 32 µg/mL)	66 (≈ 21.3 µg/mL)	99 (≈ 32 µg/mL)	41.3 (≈ 13.3 µg/mL)	41.3 (≈ 13.3 µg/mL)	–	MIC (Proteus vulgaris; [8]): 99 µM (≈ 32 µg/mL); MIC (Micrococcus luteus; [9]): 20.7 µM (≈ 6.69 µg/mL); MIC (Salmonella typhi; [11]): 82.5 µM (≈ 26.7 µg/mL)
COc1cc(-c2nc3ccccc3n2Cc2cccc(F)c2)c2c(c1O)CN1CCc3cc4c(cc3C1C2)OCO4 (stereo not drawn)	24.3 (≈ 13.4 µg/mL)	–	19.4 (≈ 10.7 µg/mL)	29.1 (≈ 16 µg/mL)	38.8 (≈ 21.3 µg/mL)	19.4 (≈ 10.7 µg/mL)	–	38.8 (≈ 21.3 µg/mL)	48.5 (≈ 26.7 µg/mL)	–	48.5 (≈ 26.7 µg/mL)	–	–	–	116 (≈ 64 µg/mL)	–	–	48.5 (≈ 26.7 µg/mL)	–	24.3 (≈ 13.4 µg/mL)	MIC (Pichia norvegensis; [15]): 48.5 µM (≈ 26.7 µg/mL); MIC (Candida albicans; [17]): 48.5 µM (≈ 26.7 µg/mL); MIC (Staphylococcus aureus [4]): 12.2 µM (≈ 6.71 µg/mL)
OC(Cn1cncn1)(Cn1cncn1)c1ccc(F)cc1F [FLUCONAZOLE]	–	–	–	–	–	–	–	–	–	–	–	–	–	–	–	–	–	–	–	52.2 (≈ 16 µg/mL)	MIC (Aspergillus flavus; Aspergillus flavus, 24 h, read-out: MIC): 836 µM (≈ 256 µg/mL); MIC (Pichia norvegensis; [15]): 26.1 µM (≈ 7.99 µg/mL); MIC (Cyberlindnera jadinii; [18]): 10.9 µM (≈ 3.34 µg/mL)
COc1cc(-c2nc3ccccc3n2CCCCCCn2c3ccccc3c3ccccc32)c2c(c1O)CN1CCc3cc4c(cc3C1C2)OCO4 (stereo not drawn)	617.6 (≈ 427 µg/mL)	–	–	–	617.6 (≈ 427 µg/mL)	741.1 (≈ 512 µg/mL)	–	617.6 (≈ 427 µg/mL)	–	–	–	–	741 (≈ 512 µg/mL)	618 (≈ 427 µg/mL)	–	–	741 (≈ 512 µg/mL)	–	618 (≈ 427 µg/mL)	741 (≈ 512 µg/mL)	MIC (Pichia norvegensis; [15]): 618 µM (≈ 427 µg/mL); MIC (Cyberlindnera jadinii; [18]): 618 µM (≈ 427 µg/mL); MIC (Candida albicans; [17]): 247 µM (≈ 171 µg/mL)
COc1cc(-c2nc3ccccc3n2Cc2ccc(Cl)cc2)c2c(c1O)CN1CCc3cc4c(cc3C1C2)OCO4.Cl (stereo not drawn)	669.8	267.9	134	535.9	535.9	535.9	803.8	669.8	535.9	267.9	535.9	401.9	–	–	–	–	–	–	–	–	MIC (Salmonella typhi): 201 µM
COc1cc(-c2nc3ccccc3n2Cc2ccc(F)cc2)c2c(c1O)CN1CCc3cc4c(cc3C1C2)OCO4 (stereo not drawn)	50.2 (≈ 27.6 µg/mL)	25.1 (≈ 13.8 µg/mL)	20.1 (≈ 11 µg/mL)	25.1 (≈ 13.8 µg/mL)	25.1 (≈ 13.8 µg/mL)	40.1 (≈ 22 µg/mL)	–	–	25.1 (≈ 13.8 µg/mL)	–	60.2 (≈ 33.1 µg/mL)	25.1 (≈ 13.8 µg/mL)	–	–	–	100 (≈ 55.1 µg/mL)	–	60.2 (≈ 33.1 µg/mL)	–	20.1 (≈ 11 µg/mL)	–
COc1cc(-c2nc3ccccc3n2Cc2cccc(F)c2)c2c(c1O)CN1CCc3cc4c(cc3C1C2)OCO4.Cl (stereo not drawn)	88.5	70.8	88.5	70.8	88.5	70.8	35.4	141.6	212.4	70.8	106.2	70.8	–	–	–	–	–	–	–	–	–
